The values below come from ChEMBL document CHEMBL5715959, “Inhibition of histone methyltransferase EZH2 in Schistosoma mansoni in vitro by GSK343 reduces egg laying and decreases the expression of genes implicated in DNA replication and noncoding RNA metabolism” (2018).

Calls of active or inactive are those of the source. The rule behind the calls is not given here.

The subject of test [1] is Schistosoma mansoni. Description: Antischistosomal activity against adult Schistosoma mansoni assessed as increased H3K27ac level at 20 uM incubated for 48 hrs by Western blotting analysis. Format: functional, organism-based. In a few lines: (§1)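 Fifty adult worm pairs were treated 48 h with 20 μM GSK343 or vehicle in supplemented RPMI/10% FBS, then lysed in Triton buffer. Nuclear pellets were acid-extracted overnight in 0.25 M HCl at 4°C and histones were TCA-concentrated. 10 μg went on 15% SDS-PAGE and nitrocellulose, probed with anti-H3K27me3, K9ac, K27ac or K4me3, then IRDye secondaries; infrared densitometry was normalized to anti-H3. Three biological replicates; t-test.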

The subject of test [2] is Schistosoma mansoni. Description: Antischistosomal activity against juvenile Schistosoma mansoni assessed as damaged dorsal surface ridge at 20 to 50 uM incubated for 48 hrs by scanning electron microscopy analysis. Format: functional, organism-based. As to conditions: dose 20-50 µM. The procedure, abridged: (§2)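 Juvenile worms recovered by perfusion, five per well in supplemented RPMI (10% FBS, antibiotics, 37°C, 5% CO2), 2 h adaptation, then exposed 48 h to compound or 0.1% DMSO. Fixed in modified Karnovsky reagent (pH 7.4), washed in cacodylate buffer, post-fixed 1 h in 1% osmium tetroxide, ethanol-dehydrated, critical-point dried, gold-sputtered and imaged by scanning electron microscopy.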

For test [3], the system named is Schistosoma mansoni. Description: Cytotoxicity against juvenile Schistosoma mansoni assessed as decrease in viability at 20 to 50 uM incubated for 24 hrs by CellTiter-Glo Luminescent assay relative to control. It counts as functional. As to conditions: dose 20-50 µM. In a few lines: (§3)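 Perfused juvenile worms cultured in supplemented RPMI (10% FBS, 37°C, 5% CO2), exposed 24 or 48 h to compound or 0.1% DMSO. Total parasite ATP read by luminescence, given as % of vehicle; three replicate experiments of 10 juveniles each, mean ± SD.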
(In general: In ATP-based viability assays light output follows the ATP content of the culture.)

The subject of test [4] is Schistosoma mansoni. Description: Cytotoxicity against Schistosoma mansoni assessed as decrease in viability at 20 uM incubated for 5 days by CellTiter-Glo Luminescent assay relative to control. Format: functional. To be noted: time 5 day. In a few lines:
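Newly transformed schistosomula pre-cultured 16 h in M169 with 2% FBS, serotonin, hypoxanthine, hydrocortisone, triiodothyronine and antibiotics at 37°C, 5% CO2, then 100–120 per well exposed up to 5 days to compound or 0.1% DMSO. ATP in intact larvae read by luminescence, expressed as % of vehicle; three replicate experiments, two-way ANOVA.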

The test system of test [5] is Schistosoma mansoni. Description: Antischistosomal activity against adult female Schistosoma mansoni assessed as presence of blisters in dorsal region at 20 uM incubated for 24 to 48 hrs by scanning electron microscopy analysis. It counts as functional, organism-based. As to conditions: time 24-48 hrs. In a few lines:
(§4)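 Adult couples were taken by perfusion into supplemented RPMI, one couple per well, and adapted 2 h at 37°C, 5% CO2. They were exposed to 20 μM GSK343 or 0.1% DMSO for 24 and 48 h. Fixation used modified Karnovsky with osmium post-fix, followed by ethanol dehydration, critical-point drying, gold sputtering and scanning electron microscopy of tegument surfaces.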

For test [6], the system named is Schistosoma mansoni. Description: Antischistosomal activity against adult Schistosoma mansoni assessed as dead worms incubated for 24 hrs by inverted microscope analysis. It counts as functional, organism-based. The procedure, abridged:
(§5)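 Paired adult worms were cultured in RPMI/10% FBS with antibiotics at 37°C, 5% CO2, with GSK343 or 0.1% DMSO. They were viewed by inverted microscope at 3, 6, 12, 24 and 48 h. Motility was scored on a 0–3 scale (3 full movement, 1.5 partial or immobile but alive, 0 dead); death meant no movement over more than 2 min. Pairing was recorded. Three experiments, each with 10 pairs; mean ± SD.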

For test [7], the system named is Schistosoma mansoni. Description: Antischistosomal activity against Schistosoma mansoni assessed as schistosomula living cells at 10 to 50 uM incubated for 24 to 72 hrs by fluorescein diacetate staining based fluorescence microscope analysis. Format: functional, organism-based. As to conditions: dose 10-50 µM, time 24-72 hrs. In a few lines: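 Schistosomula were cultured in supplemented M169 with 10–50 μM GSK343 or 0.1% DMSO for 24, 48 and 72 h. A fresh well set was used per time point, with 2 μg/mL propidium iodide (dead) plus 0.5 μg/mL fluorescein diacetate (live) added. Parasites were read immediately by light and fluorescence microscopy; percent viable was computed against total parasites. About 3600 schistosomula per condition over four biological replicates; 70% ethanol served as positive control.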

Test [8] concerns Schistosoma mansoni. Description: Antischistosomal activity against juvenile Schistosoma mansoni assessed as damaged anterior region at 20 to 50 uM incubated for 48 hrs by scanning electron microscopy analysis. It counts as functional, organism-based. To be noted: in the assay text read “at 50 uM” for “at 20 to 50 uM”. In a few lines: as §2
In test [9] the test system is Schistosoma mansoni. Description: Antischistosomal activity against adult Schistosoma mansoni assessed as drastic reduction in pairing of couples at 50 uM incubated for 3 hrs by inverted microscope analysis relative to control. Format: functional. Set-up: scale not given: the % may be the effect or the level left. The procedure, abridged:
as §5

Test [10] deals with Schistosoma mansoni. Description: Antischistosomal activity against Schistosoma mansoni assessed as loss of spines at 20 uM incubated for 24 hrs by scanning electron microscopy analysis. It counts as functional, organism-based. In a few lines: (§6)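 Newly transformed schistosomula were held 16 h in M169 with 2% FBS, serotonin, hypoxanthine, hydrocortisone, triiodothyronine and antibiotics at 37°C, 5% CO2, at 2,000 per well. They were then exposed to 20 μM GSK343 or 0.1% DMSO for 24 and 48 h. Fixation was modified Karnovsky (pH 7.4) with 1% osmium post-fix, then ethanol dehydration, critical-point drying, gold coating and SEM. Lengths came from three experiments, each with 20 schistosomula.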

Test [11] has as its system Schistosoma mansoni. Description: Cytotoxicity against juvenile Schistosoma mansoni assessed as decrease in viability at 50 uM incubated for 48 hrs by CellTiter-Glo Luminescent assay relative to control. Format: functional. In a few lines:
as §3

The subject of test [12] is Schistosoma mansoni. Description: Antischistosomal activity against adult Schistosoma mansoni assessed as dead worms at 50 uM incubated for 48 hrs by inverted microscope analysis. Format: functional, organism-based. The procedure, abridged:
as §5

Test [13] concerns Schistosoma mansoni. Description: Antischistosomal activity against female Schistosoma mansoni assessed as down-regulated EED mRNA level at 20 uM incubated for 48 hrs by RT-qPCR analysis. Format: functional, organism-based. The procedure, abridged: (§7)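 Schistosomula (supplemented M169) or adult worms (supplemented RPMI) were treated 48 h with 20 μM GSK343 or 0.1% DMSO at 37°C, 5% CO2. qPCR normalizer genes were chosen from RNA-seq data as those with TPM >1 and a treated/control ratio of 0.9–1.1 that were not differentially expressed. Relative expression was calculated by comparative Ct; significance by t-test.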

For test [14], the system named is Schistosoma mansoni. Description: Antischistosomal activity against Schistosoma mansoni assessed as length of schistosomula at 20 uM incubated for 24 to 48 hrs by scanning electron microscopy analysis (reference value: […]). Format: functional. To be noted: time 24-48 hrs. In a few lines:
as §6

The test system of test [15] is Schistosoma mansoni. Description: Antischistosomal activity against adult female Schistosoma mansoni assessed as damaged tegument with extensive sloughing at 20 uM incubated for 24 to 48 hrs by scanning electron microscopy analysis. It counts as functional, organism-based. As to conditions: time 24-48 hrs. In a few lines: as §4
Test [16] concerns Schistosoma mansoni. Description: Antischistosomal activity against adult male Schistosoma mansoni assessed as morphological alterations in anterior and posterior regions at 20 uM incubated for 48 hrs by scanning electron microscopy analysis. Format: functional, organism-based. In a few lines: as §4
In test [17] the test system is Schistosoma mansoni. Description: Antischistosomal activity against female Schistosoma mansoni assessed as down-regulated nanos mRNA level at 20 uM incubated for 48 hrs by RT-qPCR analysis. Format: functional, organism-based. The procedure, abridged:
as §7
Background: Real-time PCR tracks product formation cycle by cycle.

The subject of test [18] is Schistosoma mansoni. Description: Antischistosomal activity against adult Schistosoma mansoni assessed as decreased H3K27me3 level at 20 uM incubated for 48 hrs by Western blotting analysis. It counts as functional, organism-based. In a few lines:
as §1
A general note: Immunoblotting shows a protein as a band on a membrane.

Test [19] concerns Schistosoma mansoni. Description: Antischistosomal activity against Schistosoma mansoni assessed as lower growth rate at 20 uM incubated for 24 to 48 hrs by scanning electron microscopy analysis. As to conditions: time 24-48 hrs. Format: functional. In a few lines:
as §6

Test [20] has as its system Schistosoma mansoni. Description: Antischistosomal activity against adult Schistosoma mansoni assessed as increased H3K9ac level at 20 uM incubated for 48 hrs by Western blotting analysis. Format: functional, organism-based. In a few lines: as §1
The test system of test [21] is Schistosoma mansoni. Description: Antischistosomal activity against adult Schistosoma mansoni assessed as altered motility at 50 uM incubated for 12 hrs by inverted microscope analysis. It counts as functional, organism-based. The procedure, abridged: as §5

Consider `CCCc1cc(C)[nH]c(=O)c1CNC(=O)c1cc(-c2ccnc(N3CCN(C)CC3)c2)cc2c1cnn2C(C)C`, for which the result in the test on Schistosoma mansoni [1], in the test with Schistosoma mansoni [2], in the test with Schistosoma mansoni [5], with Schistosoma mansoni [6], in the test with Schistosoma mansoni [7] and in the test on Schistosoma mansoni [8] was Active. Moreover, the result with Schistosoma mansoni [10], with Schistosoma mansoni [12], with Schistosoma mansoni [13], in the test on Schistosoma mansoni [15], with Schistosoma mansoni [17] and with Schistosoma mansoni [18] was Active. For the same compound, the result in the test on Schistosoma mansoni [20] and with Schistosoma mansoni [21] was Active. Besides, the Activity in the test with Schistosoma mansoni [3] was 20%; in the test with Schistosoma mansoni [4], 70%; in the test on Schistosoma mansoni [9], roughly 0%; in the test with Schistosoma mansoni [11], 70%; in the test with Schistosoma mansoni [14] it was 74 µm. For the same compound, in the test on Schistosoma mansoni [16], the result was inactive. Moreover, the “fold change (FC)” value in the test with Schistosoma mansoni [19] is recorded as 4.
